The values below come from ChEMBL document CHEMBL1130667, “Discovery of an imidazopyridine-containing 1,4-benzodiazepine nonpeptide vitronectin receptor (alpha v beta 3) antagonist with efficacy in a restenosis model” (Bioorg Med Chem Lett, 1998).

A value given as a limit tells only on which side of the number the result lay.

Data set [1] addresses Integrin alpha-V/beta-3 (Homo sapiens, UniProt P05106+P06756). Briefly: Antagonistic activity for human vitronectin receptor (alphaV-beta3) from platelets. The class given is functional. In short, it runs like this: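 Competitive binding to human αvβ3 purified from platelets; a tritiated RGD peptide is the displaced ligand. Ki values are the means of two to three separate experiments, with typical assay variability of ±10%.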

Data set [2] has as its system HEK293. Kind of data set: Antagonistic activity was measured by the adhesion of HEK 293 cells transfected with human alphaV-beta3 to vitronectin-coated plates. The data set is classed as functional, cell-based. The gist of the method:
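HEK 293 cells transfected with human αvβ3 are allowed to adhere to vitronectin-coated plates. IC50 comes from two experiments run in triplicate, with an internal reference standard included.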

Data set [3] in a line: Biological half-life measured in plasma of rat. The class given is ADME, organism-based.
Data set [4] can be described thus: (§1) Plasma clearance was measured in rat. The class given is ADME, organism-based. The settings on record: plasma.
Data set [5] is described as follows: Oral bioavailability in rat. The class given is ADME, organism-based. The note with it: in vivo.
For data set [6], the species on record is Rattus norvegicus. Kind of data set: Compound was measured for in vitro efficacy in blocking vitronectin-induced migration of rat aortic smooth muscle cells (RASMC). The class given is functional, cell-based.
A short description of data set [7]: Bioavailability was measured in rat after oral administration; 2-4. The data set is classed as ADME, organism-based. The note with it: in vivo, read-out: Bioavailabiility.
The species entered for data set [8] is Rattus norvegicus. The data set is described as §1. The class given is ADME, organism-based. The settings on record: in vivo.
Data set [9] is described as follows: Biological half-life measured in plasma of rat; 22-25. The class given is ADME, organism-based.
For data set [10], the species on record is Rattus norvegicus. Kind of data set: Maximum plasma concentration of compound was measured in rat. The class given is ADME, organism-based. The note with it: in vivo.
Data set [11] in a line: Bioavailability was measured in rat after oral administration; 3-7. The class given is ADME, organism-based. The note with it: in vivo, read-out: Bioavailabiility.
Data set [12] is described as follows: Biological half-life measured in plasma of rat; 9-16. The data set is classed as ADME, organism-based.

Sequence of Integrin alpha-V/beta-3 (P05106 27-788 limits assumed): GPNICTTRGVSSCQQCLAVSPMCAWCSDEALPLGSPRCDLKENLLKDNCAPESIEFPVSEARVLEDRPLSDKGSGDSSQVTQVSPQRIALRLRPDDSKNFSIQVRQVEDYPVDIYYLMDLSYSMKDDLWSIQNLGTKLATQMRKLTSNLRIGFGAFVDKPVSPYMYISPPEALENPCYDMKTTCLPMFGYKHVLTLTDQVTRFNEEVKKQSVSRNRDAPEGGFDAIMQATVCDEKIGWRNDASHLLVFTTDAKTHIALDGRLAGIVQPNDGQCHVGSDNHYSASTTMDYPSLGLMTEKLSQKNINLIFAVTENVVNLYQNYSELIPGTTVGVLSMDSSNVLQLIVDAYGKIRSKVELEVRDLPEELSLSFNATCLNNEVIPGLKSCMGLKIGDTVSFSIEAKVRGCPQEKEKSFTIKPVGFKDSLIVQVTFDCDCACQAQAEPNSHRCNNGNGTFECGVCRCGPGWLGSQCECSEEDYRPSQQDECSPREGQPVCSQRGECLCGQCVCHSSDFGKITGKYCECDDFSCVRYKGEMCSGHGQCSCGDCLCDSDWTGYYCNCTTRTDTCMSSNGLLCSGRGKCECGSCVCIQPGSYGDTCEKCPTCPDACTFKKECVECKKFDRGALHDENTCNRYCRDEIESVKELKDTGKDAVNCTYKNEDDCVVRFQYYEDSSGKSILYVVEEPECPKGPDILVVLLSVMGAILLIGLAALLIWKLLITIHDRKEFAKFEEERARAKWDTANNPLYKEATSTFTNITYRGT
Sequence of Integrin alpha-V/beta-3 (P06756 31-889 limits assumed): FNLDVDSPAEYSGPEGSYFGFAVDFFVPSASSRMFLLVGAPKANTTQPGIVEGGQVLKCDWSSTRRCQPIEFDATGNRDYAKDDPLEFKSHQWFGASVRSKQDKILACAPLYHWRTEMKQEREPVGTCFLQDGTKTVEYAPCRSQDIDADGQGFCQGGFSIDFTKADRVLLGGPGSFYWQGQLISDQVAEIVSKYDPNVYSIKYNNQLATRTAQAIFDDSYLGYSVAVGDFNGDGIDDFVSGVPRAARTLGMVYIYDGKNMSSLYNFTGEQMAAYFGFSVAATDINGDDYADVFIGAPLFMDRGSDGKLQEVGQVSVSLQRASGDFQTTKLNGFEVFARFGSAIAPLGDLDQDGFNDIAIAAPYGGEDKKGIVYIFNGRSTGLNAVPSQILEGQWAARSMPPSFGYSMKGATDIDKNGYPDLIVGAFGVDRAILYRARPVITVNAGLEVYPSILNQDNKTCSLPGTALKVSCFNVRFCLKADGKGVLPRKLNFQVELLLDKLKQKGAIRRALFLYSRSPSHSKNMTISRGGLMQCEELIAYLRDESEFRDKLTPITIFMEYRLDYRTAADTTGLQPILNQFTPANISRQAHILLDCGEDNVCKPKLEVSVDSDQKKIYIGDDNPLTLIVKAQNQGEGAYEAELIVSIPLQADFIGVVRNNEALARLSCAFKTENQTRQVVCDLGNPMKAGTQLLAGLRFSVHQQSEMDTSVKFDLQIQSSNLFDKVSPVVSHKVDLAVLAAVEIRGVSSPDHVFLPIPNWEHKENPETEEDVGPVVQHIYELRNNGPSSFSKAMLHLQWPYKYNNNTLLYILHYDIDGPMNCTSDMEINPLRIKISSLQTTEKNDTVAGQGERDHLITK
Sequence of Integrin alpha-V/beta-3 (P06756 891-1048 limits assumed): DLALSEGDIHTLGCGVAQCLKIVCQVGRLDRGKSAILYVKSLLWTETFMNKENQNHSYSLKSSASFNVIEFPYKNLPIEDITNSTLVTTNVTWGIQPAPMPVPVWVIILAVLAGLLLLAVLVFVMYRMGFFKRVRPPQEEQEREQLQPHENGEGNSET

`Cc1ccc2nc(CN(C)C(=O)c3ccc4c(c3)CNC(=O)[C@H](CC(=O)O)N4)nc-2[nH]1` had a Ki in data set [1] of 10 nM. The molecule further returned an IC50 in [2] of 2500 nM.

The molecule `CN(Cc1nc2ccc[nH]c-2n1)C(=O)c1ccc2c(c1)CN(C)C(=O)[C@H](CC(=O)O)N2` registered a Ki in [1] of 3 nM. Besides, it took 270 nM to reach half-maximal inhibition in data set [2] (IC50).

In the case of `Cc1ccc2nc(CNC(=O)c3ccc4c(c3)CN(C)C(=O)[C@H](CC(=O)O)N4)nc-2[nH]1`, the half-life in data set [3] stood at 92 min. The molecule further returned a clearance in data set [4] of 1.8 mL/min/kg. In addition, the bioavailability in data set [5] was 8%. For the same molecule, the affinity in data set [1] corresponds to a Ki of 45 nM. The figures for the IC50 in data set [2] and in [6] were 9000 nM and 1600 nM, respectively.

With `Cc1cc(C)c2[nH]c(CN(C)C(=O)c3ccc4c(c3)CN(C)C(=O)[C@H](CC(=O)O)N4)nc2n1`, the Ki in [1] is 710 nM.

Regarding `Cc1ccc2[nH]c(CN(C)C(=O)c3ccc4c(c3)CN(C)C(=O)[C@H](CC(=O)O)N4)nc2n1`, the bioavailability in [7] worked out at 4%. Besides, the figures for the clearance in data set [8] and in [4] were 19 mL/min/kg and 17 mL/min/kg, respectively. The molecule further registered a half-life in data set [9] of 25 min. Also, the affinity in [1], expressed as Ki, was 3 nM. Moreover, the IC50 in data set [2] turned out to be 450 nM; in data set [6] it was 170 nM.

In data set [1], `CN(Cc1nc2ncncc2[nH]1)C(=O)c1ccc2c(c1)CN(C)C(=O)[C@H](CC(=O)O)N2` displayed a Ki of 23 nM. In data set [2], this molecule displayed an IC50 of 5000 nM.

Consider `CN(Cc1nc2ccccc2[nH]1)C(=O)c1ccc2c(c1)CN(C)C(=O)[C@H](CC(=O)O)N2`, for which the Cmax in data set [10] is 819 ng/mL. For the same molecule, in [4], the clearance was determined as 35 mL/min/kg. Besides, the bioavailability in data set [11] was 7%. The molecule further registered a half-life in data set [12] of 16 min. For the same molecule, the IC50 in [6] was found to be 370 nM.

Consider `Cc1ccc2[nH]c(CNC(=O)c3ccc4c(c3)CNC(=O)[C@H](CC(=O)O)N4)nc2n1` (racemic), for which affinity in [1] was put at a Ki of 90 nM. This molecule also displayed an IC50 in [2] of 20000 nM.

`COCCN1Cc2cc(C(=O)NCc3nc4ccc(C)[nH]c-4n3)ccc2N[C@@H](CC(=O)O)C1=O` (racemic): the Ki in [1] is 50 nM. Besides, the IC50 in data set [2] was 10000 nM.

In [1], `CN(Cc1nc2cc[nH]nc-2n1)C(=O)c1ccc2c(c1)CN(C)C(=O)[C@H](CC(=O)O)N2` (racemic) gave a Ki of 19 nM. Besides, the IC50 in data set [2] is 1500 nM.

For the molecule `CC(C)N1Cc2cc(C(=O)N(C)Cc3nc4ncccc4[nH]3)ccc2N[C@@H](CC(=O)O)C1=O` (racemic), the affinity in data set [1] corresponds to a Ki of 4 nM. 2000 nM corresponded to half-maximal inhibition in data set [2] (IC50).

In the case of `Cc1ccc2[nH]c(CNC(=O)c3ccc4c(c3)CN(Cc3ccccc3)C(=O)[C@H](CC(=O)O)N4)nc2n1` (racemic), in [1], the affinity, expressed as Ki, was 60 nM.

As to `Cc1ccc2nc(CN(C)C(=O)c3ccc4c(c3)CN(Cc3ccccc3)C(=O)[C@H](CC(=O)O)N4)nc-2[nH]1` (racemic), affinity in data set [1] was put at a Ki of 13 nM. This molecule displayed an IC50 in data set [2] of 160 nM.

Turning to `COCCN1Cc2cc(C(=O)N(C)Cc3nc4ncccc4[nH]3)ccc2N[C@@H](CC(=O)O)C1=O` (racemic), the half-life in [3] was 25 min. Also, the Cmax in data set [10] is 692 ng/mL. The molecule further gave a clearance in [4] of 31 mL/min/kg. The same molecule had a bioavailability in data set [5] of 4%. In data set [1], the Ki is 2.5 nM. The figures for the IC50 in data set [2] and in data set [6] were 500 nM and 230 nM, respectively.

In data set [3], `CN(Cc1nc2ccc[nH]c-2n1)C(=O)c1ccc2c(c1)CN(CCC(C)(C)C)C(=O)[C@H](CC(=O)O)N2` (racemic) registered a half-life of 14 min. Further, the highest level in data set [10] (Cmax) was 555 ng/mL. For the same molecule, the clearance in data set [4] was 55 mL/min/kg. In addition, the bioavailability in data set [5] was < 1%. The same molecule showed a Ki in data set [1] of 2.5 nM. In addition, the figures for the IC50 in data set [2] and in data set [6] were 250 nM and 470 nM, respectively.
